WT yeast gro inh = growth inhibition of WT yeast, mitochondrial fusion screen | AID 1362 | 190,000 compounds, 2.1% hits | mitochondrial fusion phenotypic screen, WT strain | inhibition, % at 10 µM; in the data active = inhibition above about 58%; tested in S. cerevisiae
EBV gp42 block = EBV gp42 inhibition. inhibition, % (tested at 21.74 µM). Fluorescence polarization binding assay, mP read-out. 220,000 compounds, 0.42% hits. AID 1085; in the data active = inhibition above about 50%
Target sequence (Q1HVG2 whole entry, looked up): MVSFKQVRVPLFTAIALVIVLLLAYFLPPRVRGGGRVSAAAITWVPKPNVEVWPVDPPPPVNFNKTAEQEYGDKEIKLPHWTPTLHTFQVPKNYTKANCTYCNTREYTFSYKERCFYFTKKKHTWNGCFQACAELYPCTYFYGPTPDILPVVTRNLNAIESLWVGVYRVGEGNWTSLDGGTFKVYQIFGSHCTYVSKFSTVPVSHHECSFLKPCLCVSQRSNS
GRIN3A LBD mod = modulates the human NR3A ligand-binding domain; NR3A LBD differential scanning fluorimetry, Tm shift; 0% = protein alone, 100% = glycine-bound protein; Tm shift relative to glycine control, % at 25 µM; 340,000 compounds, 2.5% hits;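 active = melting temperature shift of at least 10% of the positive control shift, at one fixed dose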
Tb MetRS inh = Trypanosoma brucei MetRS inhibition | purified T. brucei MetRS, ATP depletion, Kinase-Glo luminescence | inhibition, % at 11.9 µM | 360,000 compounds, 0.4% hits;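 active = inhibition above a per-plate cutoff of the control wells' mean inhibition plus 3 SD, cut at about 5.5% in these data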;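 note: 0% = DMSO wells median and 100% = median of wells with control inhibitor compound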
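Test system – parasite MetRS enzyme · Reagent – substrates ATP, L-methionine and bulk Escherichia coli tRNA · Doses – 11.9 µM compound single dose, 0.9% DMSO · Times – 15 min enzyme-compound preincubation, 2 h reaction, 10 min detection, 25 °C · Signal – Kinase-Glo luminescence, ATP depletion format · Controls – DMSO-only wells as low control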
CHOP inh = inhibitors of CHOP induction in ER stress response; inhibition, % at 10 µM; CHO-K1 CHOP-promoter luciferase, tunicamycin-induced, 15-18 h; 220,000 compounds, 3.8% hits;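 active = compounds that reduced the stress-induced luciferase reporter signal by more than about 70% of percent inhibition, limit read from the data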;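 note: 0% = tunicamycin plus vehicle and 100% = wells without tunicamycin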
MPTP block = permeability transition pore inhibition. isolated mouse mitochondria, Ca2+ swelling absorbance, 30 min. inhibition, % at 10 µM. 360,000 compounds, 1.4% hits. AID 602449;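 active = inhibition of 50% or more, scaled per plate between neutral and stimulator controls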;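 note: 0% = DMSO wells given calcium and 100% = 1 mM EGTA wells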
CHOP inh conf = confirmation of CHOP induction inhibitors; inhibition, % at 10 µM; shares compounds with CHOP inh; CHO-CHOP promoter luciferase reporter, tunicamycin-induced, luminescence; 2,100 compounds, 45% hits;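 active = mean of three repeat readings of reporter signal inhibition above a set limit, cut at about 70% in these data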;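 note: 0% = tunicamycin plus vehicle and 100% = wells lacking tunicamycin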
An asterisk follows results filed as active; . = not tested or not shown. A selection: hits, their analogues and other compounds. The true share with any hit is near 6.4%.

SMILES | WT yeast gro inh | EBV gp42 block | GRIN3A LBD mod | Tb MetRS inh | CHOP inh | MPTP block | CHOP inh conf
CC1CCN(S(=O)(=O)c2ccc(C(=O)Nc3sccc3C(N)=O)cc2)CC1 | 6 | 7 | -1 | 0 | 97* | 0 | 58
CCOC(=O)CSC1=NC(=O)/C(=C\c2ccc(OC(C)=O)cc2)S1 | 9 | 1 | -2 | 1 | 106* | 1 | 28
O=c1cc(N2CCCCC2)c(-c2ccccc2)n[nH]1 | 12 | -6 | 2 | 0 | 17 | 0 | .
Cc1cc(Cl)ccc1OCc1n[nH]c(=S)n1C1CCCCC1 | 94* | -8 | -6 | 0 | 103* | 4 | 119*
CCCc1nc(SCC(=O)NCC2CCCO2)c2c(=O)n(C)c(=O)n(C)c2n1 (stereo not given) | . | . | -8 | 0 | . | 1 | .
O=C(Nc1ccccc1O)c1c(O)c2c([nH]c1=O)CCCC2 | 49 | -19 | 14* | -1 | 103* | 3 | 126*
N#Cc1nc(NCC(F)F)nc(Nc2cc(F)cc(F)c2)n1 | . | . | -13 | 0 | . | 2 | .
Cc1ccc(N/C(N)=N/c2nc(C)cc(C)n2)cc1 | 2 | -2 | -1 | 0 | 10 | 0 | .
COc1ccc(OC)c(CCNC(=O)Cn2sc3nc(C)cc(C)c3c2=O)c1 | 6 | -37 | . | . | 98* | . | -2
C[C@H](CO)N1C[C@H](C)[C@H](CN(C)Cc2cccc(O)c2)OCc2ccccc2-c2c(n(C)c3ccccc23)C1=O | . | . | . | 0 | . | 0 | .
O=C(Nc1nc2c(s1)CCCC2)c1ccc(Br)s1 | 10 | -2 | 2 | -1 | 8 | 0 | .
O=C(c1ccccc1)n1nc(-c2ccccc2)nc1NCc1ccco1 | 64 | 3 | -1 | -1 | 27 | -2 | .
CC(Oc1ccc2c(c1)oc(=O)c1ccccc12)C(=O)NC(Cc1c[nH]c2ccc(O)cc12)C(=O)O (stereo not given) | . | . | -2 | 1 | . | 0 | .
Cc1ccc(C)c(N2CCN(S(=O)(=O)c3ccc4[nH]c(=O)c(=O)[nH]c4c3)CC2)c1 | 2 | 12 | -7 | -1 | 6 | -2 | .
CCCN(C1CCS(=O)(=O)C1)S(=O)(=O)c1ccc2ccccc2c1 (stereo not given) | . | . | 3 | 0 | . | -2 | .
CCOC(=O)c1c(NC(C)=O)sc2c(OCC(O)CNC(C)(C)C)c(Br)ccc12 (stereo not given) | 36 | 2 | -2 | 0 | 105* | -2 | 62
CCC(CC)c1nnc(NC(=O)COc2ccc3c(C)cc(=O)oc3c2)s1 | 6 | -16 | -1 | -1 | 29 | 3 | .
O=[N+]([O-])c1cc(S(=O)(=O)C(F)(F)F)ccc1Sc1nc2ccccc2s1 | 72 | 0 | -25 | 0 | 107* | -6 | -28
COc1ccc(C(=O)On2c(-c3ccc(Br)cc3)nc3ccccc3c2=O)cc1 | 24 | -4 | 0 | 0 | 105* | 9 | 69
O=c1c2ccccc2c(C=Nc2ccc(Cl)cn2)c(O)n1-c1cc(Cl)ccc1N1CCOCC1 | 21 | -10 | 0 | 0 | 0 | -6 | .
Cc1ccc(-n2sc3ccccc3c2=O)cc1 | 96 | -25 | 3 | 1 | 106* | 0 | 30
O=C(CN1c2ccccc2Sc2ccccc21)NNC(=O)Nc1ccc(Cl)cc1 | . | -12 | 39* | 2 | 100* | 38 | 27
CCn1cc([N+](=O)[O-])c(C(=O)N2N=C(c3ccc(Cl)c(Cl)c3)CC2c2ccccc2O)n1 (stereo not given) | 0 | 10 | 7 | 1 | 101* | 0 | 78*
O=C(Nc1ccccc1-c1nc2ccccc2[nH]1)c1sc2ccccc2c1Cl | 10 | -21 | . | . | 97* | . | 106*
O=C(/C=C/c1ccc(F)cc1)NC(=S)Nc1ccccc1C(=O)NC1CCCCC1 | 14 | 0 | 1 | -1 | -5 | 1 | .
SMILES | WT yeast gro inh | EBV gp42 block | GRIN3A LBD mod | Tb MetRS inh | CHOP inh | MPTP block | CHOP inh conf
N#C/C(=C\c1ccc(OC(=O)c2ccc(Cl)s2)cc1)c1nc2ccccc2[nH]1 | 6 | 20 | -5 | 0 | 107* | 2 | 34
Cn1c(=O)c([N+](=O)[O-])c(Cl)c2ccccc21 | 52 | -6 | 0 | 0 | 108* | -2 | 141*
COCC(C)NC(=O)c1cc2cccc([N+](=O)[O-])c2[nH]1 (stereo not given) | . | -6 | 0 | -1 | 12 | 1 | .
N#Cc1ccsc1NC(=O)c1cnccn1 | 1 | 3 | 0 | 0 | 3 | -2 | .
Cc1c(CCC(=O)O)c(=O)n2c([nH]c3ccccc32)c1C#N | 8 | -1 | 1 | 1 | 20 | -2 | .
Cc1ccc(N2C(=O)c3ccccc3C2=O)cc1 | . | -12 | 0 | -1 | -9 | 0 | .
COc1ccccc1-c1cc(C(F)(F)F)nc(S(=O)(=O)CCCC(=O)Nc2cccnc2Cl)n1 | 22 | -4 | -2 | -1 | 108* | -1 | 121*
COc1ccc(C(=O)Nc2cc(C(=O)c3ccccc3)c(C)oc2=O)cc1 | -3 | -19 | 2 | 0 | -70 | 4 | .
Cc1sc2nc(C3CC3)nc(N3CCN(C(=O)c4ccccc4F)CC3)c2c1C | . | . | -2 | 0 | . | 0 | .
CCOC(=O)CNc1ccc(C(=O)OCC)cc1[N+](=O)[O-] | -12 | -20 | -6 | -1 | 19 | 0 | .
CSCCC(NS(=O)(=O)c1ccc(Cl)cc1)C(=O)OCc1cccc(Cl)c1 (stereo not given) | 41 | -5 | -10 | 0 | 106* | 10 | 68
Cc1ccc2sc(N(CCCN(C)C)C(=O)c3nc4ccccc4s3)nc2c1C | 59* | -5 | -1 | 1 | 104* | 7 | 96*
CC1(C)Cc2cccc(OCC(=O)NCCOc3ccccc3)c2O1 | 3 | -3 | 0 | -1 | 3 | 0 | .
O=C(O)CC1S/C(=N/N=C/C2CC=CCC2)NC1=O (stereo not given) | 3 | -1 | -1 | 0 | 8 | -1 | .
Cc1cccc(OCCn2c(NC(=O)c3ccco3)nc3ccccc32)c1 | 73* | 0 | -7 | 0 | 104* | 1 | -12
O=C(CSC1CCCCC1)Nc1ccccc1Br | 15 | -9 | 2 | -1 | 17 | -1 | .
O=S(=O)(Nc1ccc(-n2cccc2)cc1)c1ccc(Cl)cc1Cl | 88* | 2 | 14* | 0 | 102* | 11 | 15
COc1ccc(/C=N/NC(=O)C[n+]2ccccc2)c(OC)c1OC | -2 | -11 | -2 | 0 | 10 | 0 | .
CS(=O)(=O)c1ncc(Cl)c(C(=O)Nc2ccc(N3CCOCC3)cc2)n1 | -4 | -21 | 0 | 0 | . | -1 | 117*
O=C(CSc1nnnn1-c1ccc(Cl)cc1)NC(=O)Nc1ccc2c(c1)OCCO2 | 10 | -24 | -3 | 0 | 100* | 7 | 51
Cc1cccc(NC(=S)NC2CCCC2)c1 | -11 | -19 | -1 | 1 | 16 | 0 | .

Source: PubChem
